According to ChEMBL document CHEMBL3351261, “Induction of intrinsic apoptosis pathway in colon cancer HCT-116 cells by novel 2-substituted-5,6,7,8-tetrahydronaphthalene derivatives” (Eur J Med Chem, 2014):
Values after ≈ are worked out from the molar mass of the structure shown. Active and inactive are the calls of the source. The calls are words filed in the database; no cut-off is given here.

What was measured:
[1] = Cytotoxicity against human HCT116 cells after 48 hrs by MTT method; type: functional, cell-based; details: HCT-116, 48 h
[2] = tested on: MCF7; assay: Cytotoxicity against human MCF7 cells after 48 hrs by MTT method; type: functional, cell-based; details: MCF7, 48 h
[3] = tested on: HeLa; assay: Cytotoxicity against human HeLa cells after 48 hrs by MTT method; type: functional, cell-based
[4] = tested on: HepG2; assay: Cytotoxicity against human HepG2 cells after 48 hrs by MTT method; type: functional, cell-based; details: HepG2, 48 h
[5] = tested on: HCT-116; assay: Induction of apoptosis in human HCT116 cells assessed as increase in caspase-9 level relative to control; type: functional, cell-based
Summary of the method: (§1)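 HCT-116 cells, treated or untreated, were lysed (pH 7.4) and cleared at 14,000× g, 15 min, 4 °C. Kit-based read-outs: total caspases via Red-VAD-FMK fluorescence (Ex 540/Em 570 nm); caspase-3 colorimetric at 405 nm; caspase-9 via LEHD-pNA cleavage, pNA at 405 nm. Results are fold over untreated cells.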

[6] = tested on: HCT-116; assay: Induction of necrosis in human HCT116 cells at IC50 by acridine orange/ethidium bromide staining-based fluorescence microscopy; type: functional
Summary of the method: (§2)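 Treated and untreated HCT-116 cells were stained with acridine orange/ethidium bromide (each 100 µg/ml mix in PBS) and examined under fluorescence microscopy, blinded. Cells with yellow condensed or fragmented nuclei were counted as apoptotic; bright orange chromatin in round nuclei was counted as necrotic. Each is reported as % of the dead-cell population.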

[7] = tested on: HCT-116; assay: Induction of DNA fragmentation in human HCT116 cells at IC50 after 30 mins relative to control; type: functional
Summary of the method: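 HCT-116 cells, treated or untreated, were resuspended in TE buffer (10 mM Tris, 1 mM EDTA, pH 8.0) and lysed 30 min in 5 mM Tris, 20 mM EDTA, 0.5% Triton X-100, pH 8.0. Fragmented DNA (supernatant) was separated from intact chromatin (pellet) by centrifugation and quantified with diphenylamine reagent. % fragmentation = supernatant DNA / pellet DNA; three measurements, mean ± SD.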

[8] = tested on: HCT-116; assay: Induction of apoptosis in human HCT116 cells at IC50 by acridine orange/ethidium bromide staining-based fluorescence microscopy; type: functional; summary of the method: as §2
[9] = tested on: HCT-116; assay: Induction of apoptosis in human HCT116 cells assessed as increase in caspase-3 level relative to control; type: functional, cell-based; summary of the method: as §1
[10] = tested on: HCT-116; assay: Induction of apoptosis in human HCT116 cells assessed as reduction of mitochondrial membrane potential after 2 hrs by JC-1 staining-based fluorescence assay; type: functional, cell-based
Summary of the method: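 HCT-116 cells in 96-well plates were preloaded with 10 µg/ml JC-1 in HBSS for 30 min at 37 °C, then incubated with or without compound for 2 h at 37 °C. The 590/527 nm emission ratio was read at zero time and at 2 h and expressed as % of the zero-time reading. CCCP served as positive control; mean of three readings ± SD.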

[11] = tested on: HCT-116; assay: Induction of apoptosis in human HCT116 cells assessed as increase in total caspase level relative to control; type: functional, cell-based; summary of the method: as §1
[12] = tested on: HCT-116; assay: Induction of apoptosis in human HCT116 cells assessed as cytochrome C accumulation by immunoblotting analysis; type: functional, cell-based
Summary of the method: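 HCT-116 cells were lysed in ice-cold buffer (pH 7.4) with NP40, Triton X-100 and protease/phosphatase inhibitors, then cleared at 14,000× g for 15 min at 4 °C; protein was measured by BCA. Soluble protein (20 µg) was dot-blotted on nitrocellulose and probed for cytochrome c, detected with HRP anti-goat antibody and OPD. Dot colour intensity is given as mean % of three replicates.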

| Structure (SMILES) | IC50 [1] [µg/mL] | IC50 [2] [µg/mL] | IC50 [3] [µg/mL] | IC50 [4] [µg/mL] | Activity [5] | Activity [6] [%] | Activity [7] | Activity [8] [%] | Activity [9] | Activity [10] | Activity [11] | Activity [12] |
| --- | --- | --- | --- | --- | --- | --- | --- | --- | --- | --- | --- | --- |
| O=C(c1ccc2c(c1)CCCC2)c1coc2c1cc(O)c1ccccc12 | 36.2 (≈ 106 µM) | 48.7 (≈ 142 µM) | 40.5 (≈ 118 µM) | 31.7 (≈ 92.6 µM) |  |  |  |  |  |  |  |  |
| CC(=O)Nc1ccc(-c2ccc3c(c2)CCCC3)oc1=O | 8.4 (≈ 29.6 µM) | 20.9 (≈ 73.8 µM) | 30.4 (≈ 107 µM) | 45.3 (≈ 160 µM) | Active | 0 | Active | 77 | inactive |  |  |  |
| O=C(c1ccc2c(c1)CCCC2)c1coc2ccc(O)cc12 | 9.5 (≈ 32.5 µM) | 40.3 (≈ 138 µM) | 41.6 (≈ 142 µM) | 39.2 (≈ 134 µM) |  | 0 | Active | 77 |  | inactive |  |  |
| O=c1[nH]c(=S)[nH]c2nccc(-c3ccc4c(c3)CCCC4)c12 | 0.49 (≈ 1.58 µM) | 18.2 (≈ 58.8 µM) | 25.3 (≈ 81.8 µM) | 27 (≈ 87.3 µM) | Active | 0 | Active | 77 | Active | Active | Active | Active |
| CC(=O)O[C@H]1C(=O)[C@@]2(C)[C@H]([C@H](OC(=O)c3ccccc3)[C@]3(O)C[C@H](OC(=O)[C@H](O)[C@@H](NC(=O)c4ccccc4)c4ccccc4)C(C)=C1C3(C)C)[C@]1(OC(C)=O)CO[C@@H]1C[C@@H]2O [PACLITAXEL] | 0.38 (≈ 0.445 µM) | 0.61 (≈ 0.714 µM) | 0.47 (≈ 0.55 µM) | 0.59 (≈ 0.691 µM) |  |  | 44% |  |  |  |  |  |
| O=C(/C=C\Nc1ccc(Cl)cc1)c1ccc2c(c1)CCCC2 | 7.9 (≈ 25.3 µM) | 28.7 (≈ 92 µM) | 19.9 (≈ 63.8 µM) | 30.3 (≈ 97.2 µM) |  | 0 | Active | 77 |  | inactive |  |  |
| O=C(/C=C\Nc1ccc([N+](=O)[O-])cc1)c1ccc2c(c1)CCCC2 | 6.8 (≈ 21.1 µM) | 28.5 (≈ 88.4 µM) | 48.4 (≈ 150 µM) | 27.4 (≈ 85 µM) |  | 0 | Active | 77 |  |  | Active | Active |
| Cc1ccc(N/C=C\C(=O)c2ccc3c(c2)CCCC3)cc1 | 42.1 (≈ 144 µM) | 43.6 (≈ 150 µM) | 28.7 (≈ 98.5 µM) | 42.7 (≈ 147 µM) |  |  |  |  |  |  |  |  |
| O=C(/C=C/N1CCCCC1)c1ccc2c(c1)CCCC2 | 35.4 (≈ 131 µM) | 41.1 (≈ 153 µM) | 35.6 (≈ 132 µM) | 39.1 (≈ 145 µM) |  |  |  |  |  |  |  |  |
| CN(C)/C=C/C(=O)c1ccc2c(c1)CCCC2 | 18.9 (≈ 82.4 µM) | 29.3 (≈ 128 µM) | 33.4 (≈ 146 µM) | 22.3 (≈ 97.2 µM) |  |  |  |  |  |  |  |  |
| O=c1[nH]c(=O)c2c(-c3ccc4c(c3)CCCC4)ccnc2[nH]1 | 18.6 (≈ 63.4 µM) | 24.4 (≈ 83.2 µM) | 29.1 (≈ 99.2 µM) | 39.9 (≈ 136 µM) |  |  |  |  |  |  |  |  |
| c1cc(-c2ccc3c(c2)CCCC3)n2ncnc2n1 | 2.1 (≈ 8.39 µM) | 48.2 (≈ 193 µM) | 21.8 (≈ 87.1 µM) | 15.9 (≈ 63.5 µM) | inactive | 0 | Active | 77 | Active | Active | Active | Active |
| O=C(Nc1ccc(-c2ccc3c(c2)CCCC3)oc1=O)c1ccccc1 | 47.7 (≈ 138 µM) | 27.5 (≈ 79.6 µM) | 38.3 (≈ 111 µM) | 29.3 (≈ 84.8 µM) |  |  |  |  |  |  | Active | Active |
| O=C(/C=C\Nc1ccccc1)c1ccc2c(c1)CCCC2 | 41.6 (≈ 150 µM) | 32.2 (≈ 116 µM) | 30.6 (≈ 110 µM) | 19.9 (≈ 71.7 µM) |  |  |  |  |  |  |  |  |
| O=C(/C=C/N1CCOCC1)c1ccc2c(c1)CCCC2 | 7.2 (≈ 26.5 µM) | 38.6 (≈ 142 µM) | 41.2 (≈ 152 µM) | 18.2 (≈ 67.1 µM) |  | 0 | Active | 77 |  | inactive |  |  |
| c1ccc(-c2cc3nccc(-c4ccc5c(c4)CCCC5)n3n2)cc1 | 26.7 (≈ 82 µM) | 19.9 (≈ 61.2 µM) | 36.2 (≈ 111 µM) | 37.6 (≈ 116 µM) |  |  |  |  |  |  |  |  |
| COc1ccc(N/C=C\C(=O)c2ccc3c(c2)CCCC3)cc1 | 31.8 (≈ 103 µM) | 43.1 (≈ 140 µM) | 46.1 (≈ 150 µM) | 31.8 (≈ 103 µM) |  |  |  |  |  |  |  |  |
